Test results reported in ChEMBL document CHEMBL5678808, “Human target validation of phosphoinositide 3-kinase (PI3K)β: effects on platelets and insulin sensitivity, using AZD6482 a novel PI3Kβ inhibitor” (J Thromb Haemost, 2012).
The source made the active and inactive calls. No cut-off for these calls is given here.

Tests used:
[1] = target: DNA-dependent protein kinase catalytic subunit (Homo sapiens, UniProt P78527); assay: Inhibition of human DNA-PK assessed as reduction in protein phosphorylation by ELISA
Summary of the method: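 Recombinant human DNA-PK was tested in a functional assay, with substrate protein phosphorylation read by ELISA. IC50 is reported as mean ± SEM, with the number of determinations given.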

[2] = target: Mitogen-activated protein kinase 14 (Homo sapiens, UniProt Q16539); assay: Inhibition of human p38a
[3] = organism: Homo sapiens; assay: Inhibition of human CDK2/Cyclin A at 10 uM relative to control
[4] = target: Proto-oncogene tyrosine-protein kinase LCK (Mus musculus) (UniProt P06240); assay: Inhibition of mouse LCK at 10 uM relative to control
[5] = Inhibition of […] mouse thymoma viral oncogene homolog 1 (unknown origin) at 10 uM relative to control; settings: Homo sapiens, condition thrombotic disease
[6] = target: Protein kinase C alpha type (Homo sapiens) (UniProt P17252); assay: Inhibition of human PKCa at 10 uM relative to control
[7] = target: Dual specificity tyrosine-phosphorylation-regulated kinase 1A (Rattus norvegicus) (UniProt Q63470); assay: Inhibition of rat DYRK1A at 10 uM relative to control
[8] = target: Mitogen-activated protein kinase 8 (Homo sapiens) (UniProt P45983); assay: Inhibition of human JNK1 at 10 uM relative to control
[9] = target: Ribosomal protein S6 kinase alpha-3 (Homo sapiens) (UniProt P51812); assay: Inhibition of human MAPKAPK1B at 10 uM relative to control
[10] = target: MAP/microtubule affinity-regulating kinase 3 (Homo sapiens) (UniProt P27448); assay: Inhibition of human MARK3 at 10 uM relative to control
[11] = target: Serine/threonine-protein kinase Nek7 (Homo sapiens) (UniProt Q8TDX7); assay: Inhibition of human NEK7 at 10 uM relative to control
[12] = target: Myosin light chain kinase, smooth muscle (Homo sapiens) (UniProt Q15746); assay: Inhibition of human smMLCK at 10 uM relative to control
[13] = target: Mitogen-activated protein kinase 9 (Homo sapiens) (UniProt P45984); assay: Inhibition of human MAPK9 at 10 uM relative to control
[14] = target: Calcium/calmodulin-dependent protein kinase kinase 2 (Homo sapiens) (UniProt Q96RR4); assay: Inhibition of human CAMKKbeta at 10 uM relative to control
[15] = target: Homeodomain-interacting protein kinase 2 (Homo sapiens) (UniProt Q9H2X6); assay: Inhibition of human HIPK2 at 10 uM relative to control
[16] = target: Maternal embryonic leucine zipper kinase (Homo sapiens) (UniProt Q14680); assay: Inhibition of human MELK at 10 uM relative to control
[17] = target: Mitogen-activated protein kinase 12 (Homo sapiens) (UniProt P53778); assay: Inhibition of human MAPK12 at 10 uM relative to control
[18] = Protein binding in human plasma assessed as unbound fraction; type: ADME, cell-free
[19] = Inhibition of PI3Kbeta in Beagle dog whole blood assessed as reduction in ADP-induced platelet aggregation preincubated for 5 mins followed by ADP addition and measured for 6 mins by impedance aggregometry; type: tissue-based; settings: Canis lupus familiaris
Summary of the method: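 Ex vivo whole blood impedance aggregometry (Multiplate) with ADP as agonist, using blood drawn from anesthetized dogs in the Folts' model. Dogs were given i.v. bolus plus infusion doses over consecutive 30-min periods. Inhibition was related to measured plasma drug concentration to derive EC50. Mean ± SEM, n = 6.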

[20] = system: Canis familiaris; assay: Antithrombotic activity in Beagle dog model of arterial thrombosis and bleeding assessed as increase in bleeding time at 0.005 to 0.24 ug/kg/min, iv via bolus for 29 mins and measured for 15 mins; type: functional, organism-based; settings: Canis lupus familiaris
Summary of the method: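 Modified Folts' model of thrombosis in a damaged, stenosed femoral artery of anesthetized dogs. Animals first received saline vehicle. Consecutive i.v. doses then followed, each given over a 30-min period as a bolus (0.03–1.3 μg kg−1) plus an infusion (0.005–0.24 μg kg min−1). Read-outs were cyclic flow reductions, expressed as % restoration of blood flow, plus bleeding time, blood loss and plasma drug exposure. Mean ± SEM, n = 6.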

[21] = system: Rattus norvegicus; assay: Insulin sensitizing activity in Sprague-Dawley rat hyperinsulinemic-euglycemic glucose clamp model assessed as glucose infusion rate required to maintain euglycemia during infusion of human insulin at 6000 ug/kg/min, iv for 2 mins followed by 300 ug/kg/min, iv for 28 mins measured during clamp 1 (reference value: 124 +/- 4 umol/min/kg); type: functional; settings: time 30 min, 0.5 h
Summary of the method: (§1)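 Anesthetized rats; hyperinsulinemic–euglycemic clamp with human insulin infused. A baseline clamp (Clamp1) was followed by a second clamp (Clamp2) with vehicle or drug i.v. The drug was given as a low dose (1000 μg kg−1 + 50 μg kg min−1) or a high dose (6000 μg kg−1 + 300 μg kg min−1). Steady-state glucose infusion rate for euglycemia was recorded, with plasma glucose, human insulin and total insulin; mean ± SEM, n = 4–5/group.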

[22] = Plasma concentration in Sprague-Dawley rat hyperinsulinemic-euglycemic glucose clamp model at […], iv for 2 mins followed by 50 ug/kg/min, iv for 28 mins; type: ADME, organism-based; settings: time 30 min
Summary of the method: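 Plasma drug levels were sampled during the drug-infusion clamp period (Clamp2) in anesthetized rats under a human-insulin hyperinsulinemic–euglycemic clamp. I.v. regimens were 1000 μg kg−1 + 50 μg kg min−1 or 6000 μg kg−1 + 300 μg kg min−1; mean ± SEM, n = 4–5/group.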

[23] = system: Rattus norvegicus; assay: Insulin sensitizing activity in Sprague-Dawley rat hyperinsulinemic-euglycemic glucose clamp model assessed as glucose level during infusion of human insulin at 1000 ug/kg/min, iv for 2 mins followed by 50 ug/kg/min, iv for 28 mins measured during clamp 1 by colorimetry (reference value: 8.4 +/- 0.8 mM); type: functional; settings: time 30 min, 0.5 h; summary of the method: as §1
[24] = system: Rattus norvegicus; assay: Insulin sensitizing activity in Sprague-Dawley rat hyperinsulinemic-euglycemic glucose clamp model assessed as human insulin level during infusion of human insulin at 1000 ug/kg/min, iv for 2 mins followed by 50 ug/kg/min, iv for 28 mins measured during clamp 1 (reference value: 1.7 +/- 0.1 nM); type: functional; settings: time 30 min, 0.5 h; summary of the method: as §1
[25] = system: Rattus norvegicus; assay: Insulin sensitizing activity in Sprague-Dawley rat hyperinsulinemic-euglycemic glucose clamp model assessed as total insulin level during infusion of human insulin at 1000 ug/kg/min, iv for 2 mins followed by 50 ug/kg/min, iv for 28 mins measured during clamp 1 (reference value: 2.2 +/- 0.1 nM); type: functional; settings: time 30 min, 0.5 h; summary of the method: as §1
[26] = Toxicity in Sprague-Dawley rat assessed as change in blood pressure at 6000 ug/kg, iv for 2 mins followed by 300 ug/kg/min, iv for 28 mins; type: organism-based; settings: in vivo, 6 mg/kg, 0.5 h, time 30 min
Summary of the method: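 Blood pressure was monitored in anesthetized rats during hyperinsulinemic–euglycemic clamps. There was an initial control period, then i.v. drug at 1000 μg kg−1 + 50 μg kg min−1 or 6000 μg kg−1 + 300 μg kg min−1. Heart rate was also recorded.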

[27] = Volume of distribution at steady state in human at 0.9 to 455.8 mg, iv administered for 3 hrs via infusion by LC-MS/MS analysis; type: ADME, organism-based; settings: in vivo, dose 0.9-455.8 mg
Summary of the method: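 Healthy male volunteers (18–36 years) in a randomized, double-blind, placebo-controlled single ascending-dose study received a 3-h i.v. infusion. Plasma drug levels were measured by protein precipitation then LC-MS/MS (LLOQ 0.005 μm). Non-compartmental pharmacokinetic analysis was used; median (range) across dose levels reported.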

Chain of Proto-oncogene tyrosine-protein kinase LCK (Mus musculus) (P06240 whole entry, looked up): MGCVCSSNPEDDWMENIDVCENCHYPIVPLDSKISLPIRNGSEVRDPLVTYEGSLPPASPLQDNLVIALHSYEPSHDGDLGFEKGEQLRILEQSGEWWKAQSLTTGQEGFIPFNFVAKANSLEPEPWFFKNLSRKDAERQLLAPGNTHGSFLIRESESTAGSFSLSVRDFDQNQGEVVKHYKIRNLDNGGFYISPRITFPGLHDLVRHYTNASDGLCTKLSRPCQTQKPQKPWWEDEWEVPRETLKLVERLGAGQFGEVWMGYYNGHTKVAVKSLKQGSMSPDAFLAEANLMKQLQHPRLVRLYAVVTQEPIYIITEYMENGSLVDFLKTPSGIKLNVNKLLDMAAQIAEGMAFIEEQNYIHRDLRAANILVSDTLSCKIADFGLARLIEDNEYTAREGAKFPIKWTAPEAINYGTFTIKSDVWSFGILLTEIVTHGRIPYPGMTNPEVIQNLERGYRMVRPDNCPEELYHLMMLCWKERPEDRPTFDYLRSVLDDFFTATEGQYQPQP
Chain of Mitogen-activated protein kinase 8 (Homo sapiens) (P45983 whole entry): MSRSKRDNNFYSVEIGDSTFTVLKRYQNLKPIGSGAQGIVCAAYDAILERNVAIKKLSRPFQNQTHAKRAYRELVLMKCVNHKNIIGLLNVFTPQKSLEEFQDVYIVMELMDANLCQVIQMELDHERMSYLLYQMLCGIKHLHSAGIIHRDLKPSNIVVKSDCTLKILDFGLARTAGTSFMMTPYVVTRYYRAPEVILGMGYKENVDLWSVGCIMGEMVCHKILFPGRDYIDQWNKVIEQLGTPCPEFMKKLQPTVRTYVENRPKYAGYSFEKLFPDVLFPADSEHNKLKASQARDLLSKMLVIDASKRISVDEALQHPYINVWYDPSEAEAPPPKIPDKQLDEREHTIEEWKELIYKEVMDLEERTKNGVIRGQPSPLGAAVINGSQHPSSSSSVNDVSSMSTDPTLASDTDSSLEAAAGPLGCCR
Chain of Calcium/calmodulin-dependent protein kinase kinase 2 (Homo sapiens) (Q96RR4 2-588 limits assumed): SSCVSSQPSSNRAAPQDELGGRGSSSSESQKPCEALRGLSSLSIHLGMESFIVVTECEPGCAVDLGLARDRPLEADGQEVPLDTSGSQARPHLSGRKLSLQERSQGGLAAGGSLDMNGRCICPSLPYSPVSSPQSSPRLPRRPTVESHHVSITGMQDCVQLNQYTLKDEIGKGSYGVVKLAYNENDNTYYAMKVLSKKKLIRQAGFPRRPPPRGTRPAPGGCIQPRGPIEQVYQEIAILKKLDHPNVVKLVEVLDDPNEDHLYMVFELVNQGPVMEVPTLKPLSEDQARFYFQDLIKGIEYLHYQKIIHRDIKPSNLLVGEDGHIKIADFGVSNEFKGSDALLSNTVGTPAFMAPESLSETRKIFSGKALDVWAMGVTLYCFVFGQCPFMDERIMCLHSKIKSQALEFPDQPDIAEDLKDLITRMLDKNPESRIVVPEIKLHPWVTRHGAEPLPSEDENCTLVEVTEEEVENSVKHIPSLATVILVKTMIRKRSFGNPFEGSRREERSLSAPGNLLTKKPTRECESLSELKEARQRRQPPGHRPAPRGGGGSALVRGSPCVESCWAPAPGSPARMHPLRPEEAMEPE
Chain of Homeodomain-interacting protein kinase 2 (Homo sapiens) (Q9H2X6 whole entry, looked up): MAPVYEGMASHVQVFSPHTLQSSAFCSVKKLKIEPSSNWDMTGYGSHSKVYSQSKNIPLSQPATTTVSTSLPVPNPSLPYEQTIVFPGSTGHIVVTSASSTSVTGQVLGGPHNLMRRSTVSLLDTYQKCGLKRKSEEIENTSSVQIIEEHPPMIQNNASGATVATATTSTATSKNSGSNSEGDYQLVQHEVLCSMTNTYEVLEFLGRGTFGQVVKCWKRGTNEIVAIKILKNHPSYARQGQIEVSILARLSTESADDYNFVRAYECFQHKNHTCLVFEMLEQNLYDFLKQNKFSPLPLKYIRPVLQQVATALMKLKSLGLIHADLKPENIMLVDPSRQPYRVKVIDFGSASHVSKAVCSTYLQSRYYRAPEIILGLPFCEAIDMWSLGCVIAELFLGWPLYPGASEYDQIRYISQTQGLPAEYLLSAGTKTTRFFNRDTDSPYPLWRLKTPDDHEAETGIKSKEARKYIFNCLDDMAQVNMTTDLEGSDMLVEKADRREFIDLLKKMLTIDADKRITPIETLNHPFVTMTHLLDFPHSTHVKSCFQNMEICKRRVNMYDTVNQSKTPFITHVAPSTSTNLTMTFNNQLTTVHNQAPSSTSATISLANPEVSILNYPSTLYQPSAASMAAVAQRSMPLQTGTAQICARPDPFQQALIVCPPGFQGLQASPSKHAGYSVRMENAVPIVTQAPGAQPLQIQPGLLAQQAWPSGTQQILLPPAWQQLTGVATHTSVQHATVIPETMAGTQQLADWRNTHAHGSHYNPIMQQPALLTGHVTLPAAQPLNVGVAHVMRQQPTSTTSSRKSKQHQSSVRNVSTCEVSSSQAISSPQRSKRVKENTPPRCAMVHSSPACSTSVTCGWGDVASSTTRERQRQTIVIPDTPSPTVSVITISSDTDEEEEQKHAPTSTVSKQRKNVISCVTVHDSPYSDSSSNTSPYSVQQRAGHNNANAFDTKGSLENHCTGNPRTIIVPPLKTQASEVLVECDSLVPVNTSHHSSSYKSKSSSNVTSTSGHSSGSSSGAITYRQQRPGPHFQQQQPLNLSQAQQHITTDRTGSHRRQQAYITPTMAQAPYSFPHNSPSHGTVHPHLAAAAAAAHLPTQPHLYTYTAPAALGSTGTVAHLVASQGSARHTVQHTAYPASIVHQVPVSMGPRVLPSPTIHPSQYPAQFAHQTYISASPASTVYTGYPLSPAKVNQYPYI
Chain of Ribosomal protein S6 kinase alpha-3 (Homo sapiens) (P51812 whole entry): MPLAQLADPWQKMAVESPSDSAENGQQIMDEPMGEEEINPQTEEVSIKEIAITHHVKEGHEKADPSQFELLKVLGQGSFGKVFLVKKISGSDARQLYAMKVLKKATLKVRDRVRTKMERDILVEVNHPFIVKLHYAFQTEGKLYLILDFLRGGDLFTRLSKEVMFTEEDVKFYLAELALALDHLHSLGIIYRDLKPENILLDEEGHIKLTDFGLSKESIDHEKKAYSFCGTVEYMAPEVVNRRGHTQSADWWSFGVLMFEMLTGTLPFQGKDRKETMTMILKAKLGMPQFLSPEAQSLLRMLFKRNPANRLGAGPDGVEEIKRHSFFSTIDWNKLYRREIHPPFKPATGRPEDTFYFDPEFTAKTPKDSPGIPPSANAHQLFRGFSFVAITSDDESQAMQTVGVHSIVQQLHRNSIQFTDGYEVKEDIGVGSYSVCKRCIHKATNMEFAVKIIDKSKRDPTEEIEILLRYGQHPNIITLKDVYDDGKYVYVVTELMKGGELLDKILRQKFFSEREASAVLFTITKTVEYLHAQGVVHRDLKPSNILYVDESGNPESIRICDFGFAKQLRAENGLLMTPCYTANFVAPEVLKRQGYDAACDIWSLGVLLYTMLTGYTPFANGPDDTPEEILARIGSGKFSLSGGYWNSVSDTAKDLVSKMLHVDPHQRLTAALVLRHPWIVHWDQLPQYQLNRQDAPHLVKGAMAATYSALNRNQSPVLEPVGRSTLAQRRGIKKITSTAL
Chain of Maternal embryonic leucine zipper kinase (Homo sapiens) (Q14680 whole entry, looked up): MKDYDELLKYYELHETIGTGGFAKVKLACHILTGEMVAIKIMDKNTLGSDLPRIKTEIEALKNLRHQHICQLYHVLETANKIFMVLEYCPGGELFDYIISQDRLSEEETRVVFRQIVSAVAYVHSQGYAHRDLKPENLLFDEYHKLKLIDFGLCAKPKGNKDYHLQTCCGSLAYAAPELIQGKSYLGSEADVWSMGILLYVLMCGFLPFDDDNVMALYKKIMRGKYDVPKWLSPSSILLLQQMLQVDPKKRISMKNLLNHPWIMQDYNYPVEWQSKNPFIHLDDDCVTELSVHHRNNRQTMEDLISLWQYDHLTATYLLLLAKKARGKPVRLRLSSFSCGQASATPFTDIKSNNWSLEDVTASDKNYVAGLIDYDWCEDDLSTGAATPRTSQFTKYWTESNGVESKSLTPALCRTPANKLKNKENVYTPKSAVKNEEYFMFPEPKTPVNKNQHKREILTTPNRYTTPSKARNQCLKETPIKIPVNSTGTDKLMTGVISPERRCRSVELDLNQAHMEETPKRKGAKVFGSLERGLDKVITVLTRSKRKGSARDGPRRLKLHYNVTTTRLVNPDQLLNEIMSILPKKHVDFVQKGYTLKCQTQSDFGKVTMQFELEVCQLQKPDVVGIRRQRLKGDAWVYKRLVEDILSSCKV
Chain of Mitogen-activated protein kinase 9 (Homo sapiens) (P45984 whole entry, looked up): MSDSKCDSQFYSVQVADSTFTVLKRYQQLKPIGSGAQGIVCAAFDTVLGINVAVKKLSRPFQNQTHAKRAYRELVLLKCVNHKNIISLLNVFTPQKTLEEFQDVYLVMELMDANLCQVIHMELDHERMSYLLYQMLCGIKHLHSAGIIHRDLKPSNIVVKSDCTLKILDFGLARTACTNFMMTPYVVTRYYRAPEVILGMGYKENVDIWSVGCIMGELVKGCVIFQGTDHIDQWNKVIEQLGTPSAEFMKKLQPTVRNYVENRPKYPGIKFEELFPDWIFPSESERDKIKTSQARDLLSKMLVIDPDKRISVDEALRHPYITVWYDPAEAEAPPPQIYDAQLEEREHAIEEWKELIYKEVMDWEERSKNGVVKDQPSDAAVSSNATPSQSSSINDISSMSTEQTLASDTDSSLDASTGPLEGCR
Chain of Serine/threonine-protein kinase Nek7 (Homo sapiens) (Q8TDX7 whole entry, looked up): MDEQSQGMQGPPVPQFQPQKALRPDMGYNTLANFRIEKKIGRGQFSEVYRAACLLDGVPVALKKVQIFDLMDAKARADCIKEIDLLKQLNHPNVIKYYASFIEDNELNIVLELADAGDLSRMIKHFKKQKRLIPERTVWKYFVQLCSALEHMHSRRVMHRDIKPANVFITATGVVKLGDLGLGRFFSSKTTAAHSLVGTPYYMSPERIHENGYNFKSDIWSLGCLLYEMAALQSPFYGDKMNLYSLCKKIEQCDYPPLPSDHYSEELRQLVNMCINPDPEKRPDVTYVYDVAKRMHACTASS

IC50 [1]: 420 nM
IC50 [2]: > 671000 nM
inhibition [3]: -1.6%
inhibition [4]: 11%
inhibition [6]: -0.9%
inhibition [7]: 9%
inhibition [8]: 9.1%
inhibition [9]: 15%
inhibition [10]: -7.3%
inhibition [11]: 7.1%
inhibition [12]: 2.6%
inhibition [13]: 0.2%
inhibition [14]: 14%
inhibition [15]: 1%
inhibition [16]: 17%
inhibition [17]: 3.4%
fraction unbound [18]: 0.08
EC50 [19]: 130 nM
concentration at 0.5 h [22]: 2300 nM
Vd [27]: 48 L
Structure (SMILES): Cc1cc([C@@H](C)Nc2ccccc2C(=O)O)c2nc(N3CCOCC3)cc(=O)n2c1 [AZD-6482]
inhibition at 10 µM [5]: 2.1%
Activity [20]: inactive
Activity [21]: 106 µmol/min/kg
Activity [23]: 7.3 mM
Activity [24]: 1.8 nM
Activity [25]: 2.2 nM
Activity [26]: Non-Toxic
